According to ChEMBL document CHEMBL2146445, “Discovery of BIIB042, a Potent, Selective, and Orally Bioavailable γ-Secretase Modulator” (ACS Med Chem Lett, 2011):

What was measured:
[1] = target: Prostaglandin G/H synthase 1 (Homo sapiens, UniProt P23219); experiment: Inhibition of COX1
[2] = target: T1, Prostaglandin G/H synthase 2 (Homo sapiens, UniProt P35354); experiment: Inhibition of COX2
T1 sequence (P35354 whole entry): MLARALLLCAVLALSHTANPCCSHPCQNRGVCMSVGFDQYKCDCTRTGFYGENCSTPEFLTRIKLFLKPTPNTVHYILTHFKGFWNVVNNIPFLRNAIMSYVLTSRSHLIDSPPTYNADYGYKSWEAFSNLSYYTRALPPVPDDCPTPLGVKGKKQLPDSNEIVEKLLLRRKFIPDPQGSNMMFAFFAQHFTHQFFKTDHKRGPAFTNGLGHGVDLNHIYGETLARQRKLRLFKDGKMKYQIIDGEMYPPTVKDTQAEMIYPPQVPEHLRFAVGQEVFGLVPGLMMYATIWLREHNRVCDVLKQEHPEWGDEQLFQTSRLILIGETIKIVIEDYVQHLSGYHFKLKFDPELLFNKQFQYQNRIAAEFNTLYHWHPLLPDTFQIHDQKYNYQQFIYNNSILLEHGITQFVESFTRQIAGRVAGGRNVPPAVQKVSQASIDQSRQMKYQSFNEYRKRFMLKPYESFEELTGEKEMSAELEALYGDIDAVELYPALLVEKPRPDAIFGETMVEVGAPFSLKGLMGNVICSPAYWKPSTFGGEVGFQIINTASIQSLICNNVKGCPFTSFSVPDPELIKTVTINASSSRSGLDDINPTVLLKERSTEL

[3] = test system: Mus musculus; experiment: Antialzheimer activity in CF1 mouse assessed as reduction in amyloid beta 42 level in brain at 10 mg/kg, po; assay type: functional; design: scale not given: the % may be the effect or the level left
In short: (§1)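 Wild-type CF-1 mice received a single oral dose as a solution in ethanol:propylene glycol:10% solutol (1:1:8). Animals were sacrificed 4 h after dosing. Brain and plasma were collected for drug concentration and Aβ levels. Aβ change was expressed relative to vehicle-treated controls.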

[4] = test system: Plasma; experiment: Fraction unbound in rat plasma; assay type: ADME, cell-free
[5] = test system: Brain; experiment: Drug uptake in CF1 mouse brain at 10 mg/kg, po; assay type: ADME, organism-based; design: dose 10 mg/kg, route oral; settings: in vivo, read-out: Drug uptake; in short: as §1
[6] = test system: Salmonella typhimurium; experiment: Mutagenicity in Salmonella typhimurium; assay type: toxicity, organism-based; settings: salmonella enterica subsp. enterica serovar typhimurium
[7] = Modulation of gamma-secretase in CHO cells overexpressing APP V717 mutant assessed as increase in amyloid beta38 level after 17 hrs by ELISA; assay type: cell-based; settings: Cricetulus griseus
In short: (§2)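 CHO cells overexpressing APP V717F; Aβ42, Aβ40 and Aβ38 quantified together in each well by multiplex Aβ ELISA. EC50 is the mean of at least two determinations.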

[8] = test system: Plasma; experiment: Fraction unbound in monkey plasma; assay type: ADME, cell-free, Macaca mulatta; settings: rhesus monkey
[9] = test system: Plasma; experiment: Fraction unbound in mouse plasma; assay type: ADME, cell-free
[10] = target: Cytochrome P450 2D6 (Homo sapiens, UniProt P10635); experiment: Inhibition of human CYP2D6; assay type: ADME
Chain of Cytochrome P450 2D6 (P10635 whole entry): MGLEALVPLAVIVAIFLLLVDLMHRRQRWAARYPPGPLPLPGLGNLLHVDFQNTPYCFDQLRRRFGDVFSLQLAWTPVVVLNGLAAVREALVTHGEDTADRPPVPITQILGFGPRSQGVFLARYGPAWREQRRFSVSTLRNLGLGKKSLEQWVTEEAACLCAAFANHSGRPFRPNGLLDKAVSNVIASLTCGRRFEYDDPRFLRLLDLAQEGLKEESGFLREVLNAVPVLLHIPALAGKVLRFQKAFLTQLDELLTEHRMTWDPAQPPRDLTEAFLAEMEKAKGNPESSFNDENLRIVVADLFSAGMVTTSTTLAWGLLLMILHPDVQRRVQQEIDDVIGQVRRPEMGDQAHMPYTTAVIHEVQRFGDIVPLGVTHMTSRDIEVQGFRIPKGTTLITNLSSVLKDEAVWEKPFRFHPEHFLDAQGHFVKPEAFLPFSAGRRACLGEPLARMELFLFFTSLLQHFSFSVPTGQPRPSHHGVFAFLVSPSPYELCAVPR

[11] = test system: Plasma; experiment: Plasma concentration in CF1 mouse at 10 mg/kg, po; assay type: ADME, organism-based; design: dose 10 mg/kg, route oral; settings: in vivo
In short: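 Wild-type (CF-1) mice given compound orally as a solution in ethanol:propylene glycol:10% solutol (1:1:8). Animals sacrificed 4 h post-dose; brain and plasma collected for drug exposure and Aβ levels.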

[12] = target: Cytochrome P450 2C19 (Homo sapiens, UniProt P33261); experiment: Inhibition of human CYP2C19; assay type: ADME
Chain of Cytochrome P450 2C19 (P33261 whole entry): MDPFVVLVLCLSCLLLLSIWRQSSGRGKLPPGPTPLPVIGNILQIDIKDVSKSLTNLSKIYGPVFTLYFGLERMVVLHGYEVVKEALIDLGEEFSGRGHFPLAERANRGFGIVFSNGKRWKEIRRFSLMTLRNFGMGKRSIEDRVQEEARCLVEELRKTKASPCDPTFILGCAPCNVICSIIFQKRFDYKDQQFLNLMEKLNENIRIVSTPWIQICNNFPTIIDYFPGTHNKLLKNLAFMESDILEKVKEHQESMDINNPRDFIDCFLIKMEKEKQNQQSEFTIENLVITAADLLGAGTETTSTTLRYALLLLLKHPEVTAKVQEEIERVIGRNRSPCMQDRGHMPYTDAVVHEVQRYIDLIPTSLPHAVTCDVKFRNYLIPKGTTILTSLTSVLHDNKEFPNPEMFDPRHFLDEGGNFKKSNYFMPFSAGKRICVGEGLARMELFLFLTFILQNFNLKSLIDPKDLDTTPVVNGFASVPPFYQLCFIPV

[13] = test system: Cynomolgus monkey; experiment: Antialzheimer activity in cynomolgus monkey assessed as reduction in amyloid beta 42 level in plasma at 10 mg/kg, po at 5 hrs; assay type: functional, Macaca fascicularis; design: scale not given: the % may be the effect or the level left
[14] = target: Voltage-gated inwardly rectifying potassium channel KCNH2 (Homo sapiens, UniProt Q12809); experiment: Inhibition of human ERG by patch clamp assay
Chain of Voltage-gated inwardly rectifying potassium channel KCNH2 (Q12809 whole entry): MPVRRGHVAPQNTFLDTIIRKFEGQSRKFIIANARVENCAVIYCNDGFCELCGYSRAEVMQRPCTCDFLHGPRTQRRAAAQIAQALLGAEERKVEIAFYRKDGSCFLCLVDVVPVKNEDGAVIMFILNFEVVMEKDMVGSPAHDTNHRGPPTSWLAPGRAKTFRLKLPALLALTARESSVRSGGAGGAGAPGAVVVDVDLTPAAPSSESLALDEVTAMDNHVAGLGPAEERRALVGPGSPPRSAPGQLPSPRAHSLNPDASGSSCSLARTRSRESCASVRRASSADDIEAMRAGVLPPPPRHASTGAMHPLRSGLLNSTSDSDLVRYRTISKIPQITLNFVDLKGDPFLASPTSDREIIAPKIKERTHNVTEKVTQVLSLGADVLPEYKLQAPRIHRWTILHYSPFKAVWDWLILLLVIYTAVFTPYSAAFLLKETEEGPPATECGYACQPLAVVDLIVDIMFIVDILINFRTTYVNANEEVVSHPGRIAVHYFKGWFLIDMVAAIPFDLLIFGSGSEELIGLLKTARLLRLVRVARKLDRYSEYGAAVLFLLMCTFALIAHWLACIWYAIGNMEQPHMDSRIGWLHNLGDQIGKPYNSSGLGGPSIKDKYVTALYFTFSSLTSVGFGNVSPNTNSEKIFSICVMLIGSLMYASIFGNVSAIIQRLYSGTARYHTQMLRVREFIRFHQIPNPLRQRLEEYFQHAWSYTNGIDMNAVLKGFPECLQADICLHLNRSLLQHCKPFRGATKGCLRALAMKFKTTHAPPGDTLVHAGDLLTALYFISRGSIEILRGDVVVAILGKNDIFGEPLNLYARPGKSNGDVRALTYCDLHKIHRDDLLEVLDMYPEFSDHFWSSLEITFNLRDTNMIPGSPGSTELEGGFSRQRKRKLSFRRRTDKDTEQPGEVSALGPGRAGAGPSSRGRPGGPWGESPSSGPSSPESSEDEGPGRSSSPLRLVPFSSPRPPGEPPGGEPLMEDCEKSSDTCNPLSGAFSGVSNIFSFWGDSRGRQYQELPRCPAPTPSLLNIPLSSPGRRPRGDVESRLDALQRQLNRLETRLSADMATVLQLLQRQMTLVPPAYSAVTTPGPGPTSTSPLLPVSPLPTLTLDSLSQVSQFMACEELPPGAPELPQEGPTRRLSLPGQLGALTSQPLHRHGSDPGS
In short: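 hERG was tested in an automated FastPatch patch-clamp assay, giving an EC50 readout.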

[15] = target: T2, Cytochrome P450 1A2 (Homo sapiens, UniProt P05177); experiment: Inhibition of human CYP1A2; assay type: ADME
T2 sequence (P05177 whole entry): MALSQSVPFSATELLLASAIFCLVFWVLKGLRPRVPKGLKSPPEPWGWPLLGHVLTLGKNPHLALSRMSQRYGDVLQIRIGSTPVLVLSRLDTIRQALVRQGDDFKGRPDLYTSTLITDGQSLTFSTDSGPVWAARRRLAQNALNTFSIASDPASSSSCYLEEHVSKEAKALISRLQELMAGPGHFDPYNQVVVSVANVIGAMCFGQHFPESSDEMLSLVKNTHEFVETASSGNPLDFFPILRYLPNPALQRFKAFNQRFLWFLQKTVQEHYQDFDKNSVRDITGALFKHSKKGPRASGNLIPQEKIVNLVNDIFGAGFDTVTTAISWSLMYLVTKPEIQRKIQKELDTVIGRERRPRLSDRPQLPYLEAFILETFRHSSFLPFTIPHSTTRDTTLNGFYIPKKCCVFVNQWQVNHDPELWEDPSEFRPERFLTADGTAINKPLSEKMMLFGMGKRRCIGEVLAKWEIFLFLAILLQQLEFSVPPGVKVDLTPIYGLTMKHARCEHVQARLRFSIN

[16] = Apparent permeability across human Caco2 cells; assay type: ADME, cell-based; settings: Caco-2
[17] = test system: Plasma; experiment: Fraction unbound in dog plasma; assay type: ADME, cell-free, Canis lupus familiaris
[18] = test system: Rattus norvegicus; experiment: Antialzheimer activity in Fischer rat assessed as reduction in amyloid beta 42 level in brain at 10 mg/kg, po; assay type: functional; design: scale not given: the % may be the effect or the level left
[19] = Modulation of gamma-secretase in CHO cells overexpressing APP V717 mutant assessed as reduction in amyloid beta42 level after 17 hrs by ELISA; assay type: cell-based; settings: Cricetulus griseus; in short: as §2
[20] = target: Gamma-secretase; experiment: Modulation of gamma-secretase in human H4 cells expressing wild type APP assessed as reduction in amyloid beta42 level; assay type: cell-based
[21] = target: Cytochrome P450 2C9 (Homo sapiens, UniProt P11712); experiment: Inhibition of human CYP2C9; assay type: ADME
Chain of Cytochrome P450 2C9 (P11712 whole entry): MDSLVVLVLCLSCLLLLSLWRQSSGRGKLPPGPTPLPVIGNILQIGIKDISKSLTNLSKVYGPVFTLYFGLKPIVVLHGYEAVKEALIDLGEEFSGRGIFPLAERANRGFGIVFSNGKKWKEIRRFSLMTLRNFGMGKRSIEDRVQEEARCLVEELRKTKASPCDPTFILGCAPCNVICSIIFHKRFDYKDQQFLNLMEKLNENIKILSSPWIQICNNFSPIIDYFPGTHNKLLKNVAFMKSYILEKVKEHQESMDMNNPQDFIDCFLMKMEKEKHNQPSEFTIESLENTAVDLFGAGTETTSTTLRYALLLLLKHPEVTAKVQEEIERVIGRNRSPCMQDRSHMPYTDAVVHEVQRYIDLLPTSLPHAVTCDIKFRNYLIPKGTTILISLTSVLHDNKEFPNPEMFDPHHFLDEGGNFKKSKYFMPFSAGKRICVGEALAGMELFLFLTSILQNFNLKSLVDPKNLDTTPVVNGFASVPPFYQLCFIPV

[22] = test system: Plasma; experiment: Fraction unbound in human plasma; assay type: ADME, cell-free

Chain of Prostaglandin G/H synthase 1 (P23219 whole entry): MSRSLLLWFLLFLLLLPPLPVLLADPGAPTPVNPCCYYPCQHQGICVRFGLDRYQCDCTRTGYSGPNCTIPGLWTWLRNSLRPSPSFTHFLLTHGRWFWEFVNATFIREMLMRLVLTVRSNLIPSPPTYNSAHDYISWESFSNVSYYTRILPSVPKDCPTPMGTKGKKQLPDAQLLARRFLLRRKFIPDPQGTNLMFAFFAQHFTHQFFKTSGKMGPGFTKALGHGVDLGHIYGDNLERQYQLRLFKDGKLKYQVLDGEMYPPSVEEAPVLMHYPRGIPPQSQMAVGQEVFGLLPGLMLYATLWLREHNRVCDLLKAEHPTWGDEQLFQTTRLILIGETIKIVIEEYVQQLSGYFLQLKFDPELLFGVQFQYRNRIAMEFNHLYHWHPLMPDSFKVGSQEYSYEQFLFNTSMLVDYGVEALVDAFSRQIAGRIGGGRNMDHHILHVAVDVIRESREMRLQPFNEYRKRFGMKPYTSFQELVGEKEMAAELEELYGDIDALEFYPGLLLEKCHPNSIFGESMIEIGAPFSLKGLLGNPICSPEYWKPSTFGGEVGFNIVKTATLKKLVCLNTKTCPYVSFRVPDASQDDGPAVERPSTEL

- IC50 [1]: 35 µM
- IC50 [2]: 27 µM
- Fu [4]: < 0.1%
- concentration [5]: 4.6 µM
- EC50 [7]: 0.15 µM
- Fu [8]: < 0.1%
- Fu [9]: < 0.1%
- IC50 [10]: > 35 µM
- concentration [11]: 10 µM
- IC50 [12]: > 35 µM
- IC50 [15]: > 35 µM
- Papp [16]: 43.8 ×10⁻⁶ cm/s
- Fu [17]: < 0.1%
- EC50 [19]: 0.17 µM
- EC50 [20]: 0.07 µM
- IC50 [21]: > 35 µM
- Fu [22]: < 0.1%
SMILES: CC1CCN([C@H](c2ccc(F)cc2)c2ccc([C@@H](C)C(=O)O)cc2-c2ccc(C(F)(F)F)cc2)CC1
- Activity [3]: 40%
- Activity [6]: Non-toxic
- Activity [13]: 30%
- EC50 [14]: 15 µM
- Activity [18]: 30%
